ChEMBL document CHEMBL1157793, “Synthesis and antitumor activity of 1,5-disubstituted 1,2,4-triazoles as cis-restricted combretastatin analogues” (J Med Chem, 2010)

How the values were obtained:
Jurkat = test: Antiproliferative activity against human Jurkat cells after 72 hrs by MTT assay; type: functional, cell-based
How it was run: (§1)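 Cells seeded at 8×10^3 per well (Jurkat, HL-60, K562 in RPMI-1640; MCF7, A549, HeLa in DMEM; all with 10% FBS, penicillin/streptomycin), incubated 18 h at 37 °C, 5% CO2, then exposed to compound at varying concentrations in complete medium for 72 h.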

MCF7 = test: Antiproliferative activity against human MCF7 cells after 72 hrs by MTT assay; type: functional, cell-based; details: MCF7, 72 h
K562 = test: Antiproliferative activity against human K562 cells after 72 hrs by MTT assay; type: functional, cell-based; details: K562, 72 h; how it was run: as §1
HeLa = test: Antiproliferative activity against human HeLa cells after 72 hrs by MTT assay; type: functional, cell-based
A549 = test: Antiproliferative activity against human A549 cells after 72 hrs by MTT assay; type: functional, cell-based; details: A549, 72 h
Bos taurus = organism: Bos taurus; test: Displacement of [3H]colchicine from bovine tubulin at 1 uM
How it was run: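 [3H]Colchicine binding inhibition measured with reaction mixtures of 1 µM tubulin, 5 µM [3H]colchicine and 1 µM test compound.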

[1] = Inhibition of bovine brain tubulin polymerization after 20 mins by turbidimetry; set-up: species or system Bos taurus
How it was run: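 Bovine brain tubulin (10 µM) preincubated with varying compound concentrations in glutamate buffer at 30 °C, chilled to 0 °C, 0.4 mM GTP added, then warmed to 30 °C in spectrophotometer; assembly followed by turbidity at 350 nm.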

HL-60 = test: Antiproliferative activity against human HL60 cells after 72 hrs by MTT assay; type: functional, cell-based; details: HL-60, 72 h

Row | SMILES | IC50 (Jurkat) [µM] | IC50 (MCF7) [µM] | IC50 (K562) [µM] | IC50 (HeLa) [µM] | IC50 (A549) [µM] | Activity (Bos taurus) [%] | IC50 [1] [µM] | IC50 (HL-60) [µM]
1 | COc1cc(-n2ncnc2-c2ccc(SC)cc2)cc(OC)c1OC | 0.05 | 0.39 | 0.34 | 0.15 | 0.8 | 38 | 3.6 | 0.5
2 | COc1ccc(/C=C\c2cc(OC)c(OC)c(OC)c2)cc1O [COMBRETASTATIN A4] | 0.005 | – | 0.005 | – | – | 87 | – | –
3 | COc1cc(-c2ncnn2-c2ccc(Cl)cc2)cc(OC)c1OC | > 10 | > 10 | > 10 | > 10 | > 10 | – | – | > 10
4 | COc1cc(-n2ncnc2-c2ccc(OC(F)(F)F)cc2)cc(OC)c1OC | > 10 | > 10 | > 10 | > 10 | > 10 | – | – | > 10
5 | COc1cc(-c2ncnn2-c2ccc(Cl)cc2Cl)cc(OC)c1OC | > 10 | > 10 | > 10 | > 10 | > 10 | – | – | > 10
6 | COc1cc(-c2ncnn2-c2cccc(F)c2)cc(OC)c1OC | > 10 | > 10 | > 10 | > 10 | > 10 | – | – | > 10
7 | COc1cc(-n2ncnc2-c2ccc(F)cc2)cc(OC)c1OC | > 10 | > 10 | > 10 | > 10 | > 10 | – | – | > 10
8 | COc1cc(-n2ncnc2-c2ccc(OC(C)C)cc2)cc(OC)c1OC | 0.65 | 0.61 | 0.8 | 0.6 | > 10 | 37 | 5.1 | 0.7
9 | COc1cc(-c2ncnn2-c2ccccc2)cc(OC)c1OC | > 10 | > 10 | > 10 | > 10 | > 10 | – | – | > 10
10 | COc1cc(-c2ncnn2-c2ccc(Cl)c(Cl)c2)cc(OC)c1OC | > 10 | > 10 | > 10 | > 10 | > 10 | – | – | > 10
11 | COc1cc(-n2ncnc2-c2ccc(Cl)cc2)cc(OC)c1OC | > 10 | > 10 | > 10 | > 10 | > 10 | – | – | > 10
12 | CCOc1ccccc1-c1ncnn1-c1cc(OC)c(OC)c(OC)c1 | > 10 | > 10 | > 10 | > 10 | > 10 | – | – | > 10
13 | COc1cc(-c2ncnn2-c2ccc([N+](=O)[O-])cc2)cc(OC)c1OC | > 10 | > 10 | > 10 | > 10 | > 10 | – | – | > 10
14 | COc1cc(-c2ncnn2-c2cccc(N)c2)cc(OC)c1OC | > 10 | > 10 | > 10 | > 10 | > 10 | – | – | > 10
15 | COc1cc(-c2ncnn2-c2ccc(F)cc2)cc(OC)c1OC | > 10 | > 10 | > 10 | > 10 | > 10 | – | – | > 10
16 | COc1cc(-n2ncnc2-c2ccc(Cl)c(Cl)c2)cc(OC)c1OC | > 10 | > 10 | > 10 | > 10 | > 10 | – | – | > 10
17 | COc1cc(-c2ncnn2-c2cccc([N+](=O)[O-])c2)cc(OC)c1OC | > 10 | > 10 | > 10 | > 10 | > 10 | – | – | > 10
18 | COc1cc(-c2ncnn2-c2ccc(N)cc2)cc(OC)c1OC | > 10 | > 10 | > 10 | > 10 | > 10 | – | – | > 10

More lines, now with the values ahead:

Row | IC50 (Jurkat) [µM] | IC50 (MCF7) [µM] | IC50 (K562) [µM] | IC50 (HeLa) [µM] | IC50 (A549) [µM] | Activity (Bos taurus) [%] | IC50 [1] [µM] | IC50 (HL-60) [µM] | SMILES
19 | > 10 | > 10 | > 10 | > 10 | > 10 | – | – | > 10 | CCOc1cccc(-c2ncnn2-c2cc(OC)c(OC)c(OC)c2)c1
20 | > 10 | > 10 | > 10 | > 10 | > 10 | – | – | > 10 | COc1cc(-n2ncnc2-c2cccc(Cl)c2)cc(OC)c1OC
21 | > 10 | > 10 | > 10 | > 10 | > 10 | – | – | > 10 | COc1ccccc1-c1ncnn1-c1cc(OC)c(OC)c(OC)c1
22 | > 10 | > 10 | > 10 | > 10 | > 10 | – | – | > 10 | COc1cccc(-c2ncnn2-c2cc(OC)c(OC)c(OC)c2)c1
23 | 0.3 | 0.54 | > 10 | 0.25 | 1.1 | 33 | 3.9 | 0.09 | COc1cc(-n2ncnc2-c2ccc(C)cc2)cc(OC)c1OC
24 | > 10 | > 10 | > 10 | > 10 | > 10 | – | – | > 10 | COc1cc(-n2ncnc2-c2ccccc2)cc(OC)c1OC
25 | > 10 | > 10 | > 10 | > 10 | > 10 | – | – | > 10 | COc1cc(-n2ncnc2-c2cccc(F)c2)cc(OC)c1OC
26 | > 10 | > 10 | > 10 | > 10 | > 10 | – | – | > 10 | COc1cc(-n2ncnc2-c2cccc([N+](=O)[O-])c2)cc(OC)c1OC
27 | 0.093 | 7.4 | 3.6 | > 10 | > 10 | – | 16 | 6.2 | COc1ccc(-n2ncnc2-c2cc(OC)c(OC)c(OC)c2)cc1
28 | 0.05 | 0.36 | 0.95 | 0.28 | 0.52 | 55 | 2.3 | 0.12 | COc1ccc(-c2ncnn2-c2cc(OC)c(OC)c(OC)c2)cc1
